In ChEMBL document CHEMBL2390929, “New nitric oxide donating 1,2,4-triazole/oxime hybrids: synthesis, investigation of anti-inflammatory, ulceroginic liability and antiproliferative activities” (Bioorg Med Chem, 2013):

What was measured:
Hs-578T = assay: Cytotoxicity against human Hs578T cells assessed as cell growth at 10^-5 M after 48 hrs by SRB assay; assay type: functional; details: read-out: Activity
In short: (§1)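 NCI 60-cell-line primary one-dose screen across nine tumour subpanels. Compound added at a single concentration of 10^-5 M and cultures incubated 48 h. Endpoint was sulforhodamine B protein staining read spectrophotometrically, with growth expressed as percent of untreated control cells.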

BT-549 = assay: Cytotoxicity against human BT549 cells assessed as cell growth at 10^-5 M after 48 hrs by SRB assay; assay type: functional; details: BT-549, 48 h, read-out: Activity; in short: as §1
UO-31 = assay: Cytotoxicity against human UO31 cells assessed as cell growth at 10^-5 M after 48 hrs by SRB assay; assay type: functional; details: UO-31, 48 h, read-out: Activity
In short: (§2)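 NCI-60 one-dose screen across nine tumour subpanels. Each agent added once at 10^-5 M, cultures incubated 48 h. Endpoint is sulforhodamine B protein staining read spectrophotometrically. Output is percent growth of treated cells relative to untreated controls.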

SN12C = assay: Cytotoxicity against human SN12C cells assessed as cell growth at 10^-5 M after 48 hrs by SRB assay; assay type: functional; details: read-out: Activity; in short: as §2
CAKI-1 = assay: Cytotoxicity against human CAKI-1 cells assessed as cell growth at 10^-5 M after 48 hrs by SRB assay; assay type: functional; details: CAKI-1, 48 h, read-out: Activity; in short: as §1
OVCAR-8 = assay: Cytotoxicity against human OVCAR8 cells assessed as cell growth at 10^-5 M after 48 hrs by SRB assay; assay type: functional; details: OVCAR-8, 48 h, read-out: Activity; in short: as §1
OVCAR-5 = assay: Cytotoxicity against human OVCAR5 cells assessed as cell growth at 10^-5 M after 48 hrs by SRB assay; assay type: functional; details: OVCAR-5, 48 h, read-out: Activity; in short: as §1
M14 = assay: Cytotoxicity against human M14 cells assessed as cell growth at 10^-5 M after 48 hrs by SRB assay; assay type: functional; details: M14, 48 h, read-out: Activity; in short: as §1
LOX IMVI = assay: Cytotoxicity against human LOXIMVI cells assessed as cell growth at 10^-5 M after 48 hrs by SRB assay; assay type: functional; details: read-out: Activity; in short: as §1
U-251 = assay: Cytotoxicity against human U251 cells assessed as cell growth at 10^-5 M after 48 hrs by SRB assay; assay type: functional; details: U-251, 48 h, read-out: Activity; in short: as §2
SNB-75 = assay: Cytotoxicity against human SNB75 cells assessed as cell growth at 10^-5 M after 48 hrs by SRB assay; assay type: functional; details: SNB-75, 48 h, read-out: Activity; in short: as §2
SF-268 = assay: Cytotoxicity against human SF268 cells assessed as cell growth at 10^-5 M after 48 hrs by SRB assay; assay type: functional; details: SF-268, 48 h, read-out: Activity; in short: as §1
SF-295 = assay: Cytotoxicity against human SF295 cells assessed as cell growth at 10^-5 M after 48 hrs by SRB assay; assay type: functional; details: SF-295, 48 h, read-out: Activity; in short: as §1
SW-620 = assay: Cytotoxicity against human SW620 cells assessed as cell growth at 10^-5 M after 48 hrs by SRB assay; assay type: functional; details: SW-620, 48 h, read-out: Activity; in short: as §2
HCT-116 = assay: Cytotoxicity against human HCT116 cells assessed as cell growth at 10^-5 M after 48 hrs by SRB assay; assay type: functional; details: HCT-116, 48 h, read-out: Activity; in short: as §1
COLO 205 = assay: Cytotoxicity against human COLO205 cells assessed as cell growth at 10^-5 M after 48 hrs by SRB assay; assay type: functional; details: COLO 205, 48 h, read-out: Activity; in short: as §1
NCI-H522 = assay: Cytotoxicity against human NCI-H522 cells assessed as cell growth at 10^-5 M after 48 hrs by SRB assay; assay type: functional; details: NCI-H522, 48 h, read-out: Activity; in short: as §1
NCI-H460 = assay: Cytotoxicity against human NCI-H460 cells assessed as cell growth at 10^-5 M after 48 hrs by SRB assay; assay type: functional; details: NCI-H460, 48 h, read-out: Activity; in short: as §1
HOP-62 = assay: Cytotoxicity against human HOP62 cells assessed as cell growth at 10^-5 M after 48 hrs by SRB assay; assay type: functional; details: HOP-62, 48 h, read-out: Activity; in short: as §1
[1] = Cytotoxicity against human EKVX cells assessed as cell growth at 10^-5 M after 48 hrs by SRB assay; assay type: functional; details: read-out: Activity; in short: as §1
RPMI-8226 = assay: Cytotoxicity against human RPMI8226 cells assessed as cell growth at 10^-5 M after 48 hrs by SRB assay; assay type: functional; details: RPMI-8226, 48 h, read-out: Activity; in short: as §1
MOLT-4 = assay: Cytotoxicity against human MOLT4 cells assessed as cell growth at 10^-5 M after 48 hrs by SRB assay; assay type: functional; details: MOLT-4, 48 h, read-out: Activity; in short: as §1
HL-60(TB) = assay: Cytotoxicity against human HL-60(TB) cells assessed as cell growth at 10^-5 M after 48 hrs by SRB assay; assay type: functional; details: HL-60, 48 h, read-out: Activity
In short: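 NCI 60-cell-line one-dose screen: compound added to cultures at a single concentration of 10^-5 M, incubated 48 h. End point by sulforhodamine B protein staining, read spectrophotometrically. Value is percent growth of treated cells relative to untreated control cells.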

Rattus norvegicus [2] = assay: Antiinflammatory activity in albino rat assessed as inhibition of carrageenan-induced paw edema at 0.28 mmol/kg, po after 5 hrs relative to control; assay type: functional
In short: (§3)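 Adult male albino rats (120–140 g), four per group, fasted 24 h with water allowed. Test agent suspended in 0.5% w/v aqueous CMC and given orally at 0.28 mmol/kg; controls received CMC alone. After 30 min, 0.1 mL fresh 1% carrageenan in saline was injected subplantar into the right hind paw and saline into the left. Paw thickness was measured by Vernier caliper; % inhibition = [(VR−VL)control − (VR−VL)treated]/(VR−VL)control ×100. Mean ± SEM, one-way ANOVA.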

Rattus norvegicus [3] = assay: Antiinflammatory activity in albino rat assessed as inhibition of carrageenan-induced paw edema at 0.28 mmol/kg, po after 4 hrs relative to control; assay type: functional; in short: as §3
Rattus norvegicus [4] = assay: Antiinflammatory activity in albino rat assessed as inhibition of carrageenan-induced paw edema at 0.28 mmol/kg, po after 3 hrs relative to control; assay type: functional; in short: as §3
Rattus norvegicus [5] = assay: Antiinflammatory activity in albino rat assessed as inhibition of carrageenan-induced paw edema at 0.28 mmol/kg, po after 2 hrs relative to control; assay type: functional; in short: as §3
Rattus norvegicus [6] = assay: Antiinflammatory activity in albino rat assessed as inhibition of carrageenan-induced paw edema at 0.28 mmol/kg, po after 1 hr relative to control; assay type: functional; in short: as §3
[7] = Induction of nitric oxide release in phosphate buffer at pH 7.4 at 0.1 mM after 2 hrs by Griess method in presence of 0.5 mM of N-acetylcysteine; assay type: physicochemical; details: pH 7.4, 2 h, 100 µM
In short: (§4)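 Compound in DMF diluted to final 10^-4 M in 1:1 50 mM phosphate buffer pH 7.4/MeOH with 5×10^-4 M N-acetylcysteine, 37 °C. Aliquot mixed with Griess reagent, 10 min at room temperature, A546 read. Nitrite quantified against sodium nitrite standards (10–80 nmol/mL); NO expressed as mol/mol. n = 4 reaction mixtures per compound.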

[8] = Induction of nitric oxide release in phosphate buffer at pH 7.4 at 0.1 mM after 1 hr by Griess method in presence of 0.5 mM of N-acetylcysteine; assay type: physicochemical; details: pH 7.4, 1 h, 100 µM; in short: as §4

Molecule `CCn1c(SC/C(=N/O)c2ccccc2)nnc1-c1ccc(OC)c(OC)c1` has a growth at 10 µM (Hs-578T) of 92.6%, a growth at 10 µM (BT-549) of 134% and a growth at 10 µM (UO-31) of 85.4%. It also gave a growth at 10 µM (SN12C) of 99.5%, a growth at 10 µM (CAKI-1) of 102% and a growth at 10 µM (OVCAR-8) of 104%. The growth at 10 µM (OVCAR-5) was 107%, the growth at 10 µM (M14) was 126% and the growth at 10 µM (LOX IMVI) was 93%. The growth at 10 µM (U-251) was 101%, the growth at 10 µM (SNB-75) was 90.3% and the growth at 10 µM (SF-268) was 101%. It also gave a growth at 10 µM (SF-295) of 146%, a growth at 10 µM (SW-620) of 106% and a growth at 10 µM (HCT-116) of 108%. The growth at 10 µM (COLO 205) was 93.5%, the growth at 10 µM (NCI-H522) was 89.4% and the growth at 10 µM (NCI-H460) was 105%. It also gave a growth at 10 µM (HOP-62) of 85.9%, a growth at 10 µM [1] of 102% and a growth at 10 µM (RPMI-8226) of 101%. It also gave a growth at 10 µM (MOLT-4) of 87.4%, a growth at 10 µM (HL-60(TB)) of 95.8% and an inhibition in vivo at 280 µmol/kg (Rattus norvegicus [2]) of 71%. It also gave an inhibition in vivo at 280 µmol/kg (Rattus norvegicus [3]) of 82%, an inhibition in vivo at 280 µmol/kg (Rattus norvegicus [4]) of 71% and an inhibition in vivo at 280 µmol/kg (Rattus norvegicus [5]) of 67%. The inhibition in vivo at 280 µmol/kg (Rattus norvegicus [6]) was 61%, the Activity [7] was 0.13 mol/mol and the Activity [8] was 0.06 mol/mol.
